These results are taken from publication PMC10445456 (Virus Research, 2023).

The target of data set [1] is human CDK7 (Homo sapiens, UniProt P50613). The data set can be described thus: qSox-IVKA of immunoprecipitated CDK7. It counts as biochemical.
Data set [2] concerns the target pUL97-Flag/CDK7 (Homo sapiens, UniProt P50613). The data set can be described thus: qSox-IVKA of coimmunoprecipitated pUL97-Flag/CDK7, pUL97-specific sensor peptide. It counts as biochemical, HCMV / human. The conditions noted are these: 0.01 µM LDC4297.
Data set [3] addresses T1, vCDK/pUL97 (Human cytomegalovirus, UniProt P16788).
T1 sequence (P16788 1-707): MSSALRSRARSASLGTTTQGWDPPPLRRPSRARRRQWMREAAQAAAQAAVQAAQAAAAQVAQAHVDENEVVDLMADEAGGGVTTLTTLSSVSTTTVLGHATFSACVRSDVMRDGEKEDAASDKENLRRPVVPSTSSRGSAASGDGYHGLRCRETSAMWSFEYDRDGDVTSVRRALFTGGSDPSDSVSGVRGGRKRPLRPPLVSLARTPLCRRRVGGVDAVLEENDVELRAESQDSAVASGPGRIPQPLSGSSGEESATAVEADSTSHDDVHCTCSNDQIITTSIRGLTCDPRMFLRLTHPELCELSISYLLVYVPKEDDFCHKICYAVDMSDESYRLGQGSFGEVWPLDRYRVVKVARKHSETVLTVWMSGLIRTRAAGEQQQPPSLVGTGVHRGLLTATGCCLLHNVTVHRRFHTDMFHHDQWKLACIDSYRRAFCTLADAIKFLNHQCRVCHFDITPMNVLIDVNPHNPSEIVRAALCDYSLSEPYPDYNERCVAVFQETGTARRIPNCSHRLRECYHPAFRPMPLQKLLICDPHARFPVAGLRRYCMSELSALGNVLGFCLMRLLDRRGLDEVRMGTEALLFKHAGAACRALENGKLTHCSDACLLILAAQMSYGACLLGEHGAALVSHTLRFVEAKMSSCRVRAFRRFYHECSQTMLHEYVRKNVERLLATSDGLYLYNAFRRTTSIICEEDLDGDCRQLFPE
The data set can be described thus: qSox-IVKA of immunoprecipitated pUL97-Flag. It counts as biochemical, HCMV.

The subject of data set [4] is HCMV-infected TEV-1 cells (cyclin H mRNA). The data set can be described thus: cyclin H mRNA levels by one-step RT-qPCR in HCMV Merlin-infected TEV-1 cells. The data set is classed as cell-based, human. The conditions noted are these: 1 µM MBV, HCMV Merlin MOI 0.5. In general terms: In qPCR the cycle at which signal appears reflects the starting amount.
Data set [5] deals with HCMV-infected HFFs (cyclin H mRNA). The data set can be described thus: cyclin H mRNA levels by one-step RT-qPCR in HCMV Merlin-infected HFFs. The data set is classed as cell-based, human. The conditions noted are these: 1 µM MBV, HCMV Merlin MOI 0.5, 7 d p.i.
In data set [6] the target is T2, CDK7 + pUL97-Flag (Human cytomegalovirus, UniProt P16788).
T2 sequence (P16788 1-707): T1 sequence (P16788 1-707)
The data set can be described thus: qSox-IVKA of CDK7 + pUL97-Flag samples, CDK7-specific sensor peptide. It counts as biochemical, human / HCMV. The note with it: 0.35 µM MBV. Put shortly:
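293T cells were transfected with pUL97-Flag or empty vector. At 2 d p.t., CDK7 and/or pUL97-Flag were immunoprecipitated, with a mouse Fc pseudo-IP as control. Eluate in HEPES pH 7.5 enzyme buffer was added to a reaction mix (final 1.0 mM ATP, 10 mM MgCl2, 15 µM CDK7 Sox sensor peptide AQT0459). Fluorescence (Ex355/Em480) was read kinetically at 30°C for about 80 min, in triplicate. Fc/empty-vector background was subtracted and Wb normalization factors applied. Combined-IP activity was related to CDK7 single IP, or pUL97-only activity was subtracted. 0.35 µM test compound or DMSO was added to combined samples. Data are from one representative biological replicate.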

The subject of data set [7] is CDK7 pSer164 and pThr170. The data set can be described thus: Wb of CDK7 T-loop phosphorylation in HCMV AD169-infected HFFs. It counts as cell-based, human. The note with it: 0.35 µM MBV from 24 h p.i., harvested 3 d p.i., HCMV AD169 MOI 0.5. The gist of the method:
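HFFs in T75 flasks were infected 1 d after seeding with HCMV AD169, UL97 K355Δ kinase-dead mutant (MOI 0.5) or mock; inoculum was replaced after 90 min at 37°C. AD169-infected cells received 0.35 µM test compound or DMSO at 24 h p.i. Cells were harvested 3 d p.i. for SDS-PAGE/Wb with phosphosite-specific antibodies against CDK7 pSer164 and pThr170.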

Sequence of human CDK7 (P50613 whole entry): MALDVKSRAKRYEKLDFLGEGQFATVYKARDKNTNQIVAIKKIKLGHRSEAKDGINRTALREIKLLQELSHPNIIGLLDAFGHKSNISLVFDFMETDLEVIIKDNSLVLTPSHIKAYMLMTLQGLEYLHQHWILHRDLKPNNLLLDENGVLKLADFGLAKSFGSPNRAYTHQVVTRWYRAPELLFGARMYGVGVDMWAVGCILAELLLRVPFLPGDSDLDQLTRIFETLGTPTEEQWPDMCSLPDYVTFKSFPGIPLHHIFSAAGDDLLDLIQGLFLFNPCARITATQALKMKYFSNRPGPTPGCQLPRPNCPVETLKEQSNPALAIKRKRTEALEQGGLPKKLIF
Sequence of human CDK7 (P51946 whole entry partner): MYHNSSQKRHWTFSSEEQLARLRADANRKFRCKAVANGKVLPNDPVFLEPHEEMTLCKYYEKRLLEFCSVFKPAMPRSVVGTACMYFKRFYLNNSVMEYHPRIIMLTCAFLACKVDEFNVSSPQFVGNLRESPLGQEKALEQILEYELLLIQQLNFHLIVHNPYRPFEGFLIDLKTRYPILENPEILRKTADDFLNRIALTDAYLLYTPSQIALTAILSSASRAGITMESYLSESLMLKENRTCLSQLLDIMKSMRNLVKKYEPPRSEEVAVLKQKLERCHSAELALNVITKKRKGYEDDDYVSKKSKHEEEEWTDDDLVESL
Sequence of human CDK7 (P51948 whole entry partner): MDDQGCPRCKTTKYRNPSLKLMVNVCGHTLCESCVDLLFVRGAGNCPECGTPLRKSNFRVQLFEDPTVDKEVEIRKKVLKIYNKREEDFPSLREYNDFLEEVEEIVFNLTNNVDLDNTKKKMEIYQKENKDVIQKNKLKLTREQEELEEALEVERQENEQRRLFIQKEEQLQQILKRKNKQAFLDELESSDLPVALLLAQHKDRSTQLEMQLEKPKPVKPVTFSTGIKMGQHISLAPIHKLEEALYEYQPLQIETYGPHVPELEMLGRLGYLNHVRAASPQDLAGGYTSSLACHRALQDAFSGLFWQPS
Sequence of pUL97-Flag/CDK7 (P50613 whole entry): as the sequence (P50613 whole entry) above
Sequence of pUL97-Flag/CDK7 (P51946 whole entry partner): as the sequence (P51946 whole entry partner) above
Sequence of pUL97-Flag/CDK7 (P51948 whole entry partner): as the sequence (P51948 whole entry partner) above

In the case of `CC(C)c1cnn2c(NCc3ccccc3-n3cccn3)nc(OC3CCCNC3)nc12` (stereo not shown) [LDC4297], the “effect on CDK7 activity” value in data set [1] (applied concentration of LDC4297 in the IVKA (5 µM)) was “completely blocked CDK7 activity”. The “change in pUL97 activity upon inhibition of CDK7” value in data set [2] is “no change in pUL97 activity”. Moreover, the “inhibitory effect on pUL97 activity” value in data set [3] (5 µM LDC4297) is “did not affect pUL97 kinase activity”.
As to `CC(C)Nc1nc2cc(Cl)c(Cl)cc2n1[C@H]1O[C@@H](CO)[C@H](O)[C@@H]1O` [MBV, maribavir], the “effect on CDK7 activity” value in data set [1] (0.35 µM MBV) is on record as “not inhibited”. Besides, the “reduction of the HCMV-induced increase of cyclin H mRNA levels” value in data set [4] is 68%; in data set [5], 28%. Also, the “pUL97-mediated increased CDK7 kinase activity (trans-stimulation)” value in data set [6] is reported as “abolished”. For the same compound, the “pUL97 kinase activity reduced to” value in data set [3] (0.35 µM) was 50%. In addition, in data set [7], the “CDK7 phosphomarkers pSer164 and pThr170” value is given as “modest increase”.
For “recombinant cyclin H: recombinant human cyclin H, full-length, GST-tag, expressed in insect cells (ABIN6699744)”, the “increase of in vitro kinase activity of pUL97” value in data set [3] (exogenous addition of 100 nM recombinant cyclin H) turned out to be 31.5%.
